For experiment [1], the target named is T1, Adenosine receptor A3 (Homo sapiens, UniProt P0DMS8).
T1 sequence (P0DMS8 whole entry): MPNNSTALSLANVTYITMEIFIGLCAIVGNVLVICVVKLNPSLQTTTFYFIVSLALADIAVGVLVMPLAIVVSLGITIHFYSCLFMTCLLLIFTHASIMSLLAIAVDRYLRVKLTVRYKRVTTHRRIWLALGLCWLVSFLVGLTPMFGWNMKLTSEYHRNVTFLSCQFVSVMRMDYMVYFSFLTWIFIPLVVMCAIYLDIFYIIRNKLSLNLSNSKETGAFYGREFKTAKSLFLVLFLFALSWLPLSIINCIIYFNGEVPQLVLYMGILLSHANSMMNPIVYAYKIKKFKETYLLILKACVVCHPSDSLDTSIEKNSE
The experiment can be described thus: Displacement of [3H]PSB11 from human A3 adenosine receptor expressed in CHO cell membranes measured after 2 hrs by scintillation spectrometric method. In general terms: Displacement assays read how much labelled ligand stays bound in the presence of the test substance.

Experiment [2] deals with T2, Adenosine receptor A1 (Homo sapiens, UniProt P30542).
T2 sequence (P30542 whole entry): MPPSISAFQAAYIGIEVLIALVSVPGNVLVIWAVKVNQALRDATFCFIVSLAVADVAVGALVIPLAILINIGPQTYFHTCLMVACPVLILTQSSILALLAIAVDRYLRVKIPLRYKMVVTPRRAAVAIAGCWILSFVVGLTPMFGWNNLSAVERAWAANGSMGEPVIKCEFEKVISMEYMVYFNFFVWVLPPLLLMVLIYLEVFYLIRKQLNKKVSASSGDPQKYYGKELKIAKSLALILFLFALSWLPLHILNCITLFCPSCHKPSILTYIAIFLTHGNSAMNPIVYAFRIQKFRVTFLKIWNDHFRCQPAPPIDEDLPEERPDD
The experiment can be described thus: Displacement of [3H]DPCPX from human A1 adenosine receptor expressed in CHO cell membranes measured after 2 hrs by scintillation spectrometric method.

The target in experiment [3] is Adenosine receptor A2a (Homo sapiens, UniProt P29274). Description: Displacement of [3H]ZM241385 from human A2A adenosine receptor expressed in HEK293 cell membranes measured after 2 hrs by scintillation spectrometric method.
Experiment [4] addresses T3, Adenosine receptor A3 (Homo sapiens, UniProt P0DMS8, Y265F).
T3 sequence (P0DMS8 whole entry): T1 sequence (P0DMS8 whole entry)
Description: Displacement of [3H]PSB11 from human A3 adenosine receptor Y265F (7.36) mutant transiently expressed in CHOK1 cell membranes measured after 2 hrs by scintillation spectrometric method. The essentials:
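Membranes (15 µg) in 50 mM Tris-HCl, 5 mM MgCl2, 0.01% CHAPS, 1 mM EDTA, pH 7.4. Six competitor concentrations with ~10 nM [3H]PSB-11, 2 h at 25 °C. NSB from 100 µM NECA; filtration and scintillation counting; one-site fit. Three experiments, duplicate.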

Sequence of Adenosine receptor A2a (P29274 whole entry): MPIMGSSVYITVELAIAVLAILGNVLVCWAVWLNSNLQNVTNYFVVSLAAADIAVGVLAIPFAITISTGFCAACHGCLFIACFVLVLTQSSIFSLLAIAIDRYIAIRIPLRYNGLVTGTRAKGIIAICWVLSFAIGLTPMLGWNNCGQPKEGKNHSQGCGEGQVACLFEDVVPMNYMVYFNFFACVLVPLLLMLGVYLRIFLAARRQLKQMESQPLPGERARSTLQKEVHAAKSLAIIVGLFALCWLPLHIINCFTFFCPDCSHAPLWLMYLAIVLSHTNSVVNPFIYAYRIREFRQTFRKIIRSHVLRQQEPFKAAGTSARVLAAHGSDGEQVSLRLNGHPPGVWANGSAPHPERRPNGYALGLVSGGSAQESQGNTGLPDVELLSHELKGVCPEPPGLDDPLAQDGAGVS

On to `CCCn1c(=O)c2c(nc3cc(OC)ccn32)n(CCCCOC(=O)c2cccc(S(=O)(=O)F)c2)c1=O`, for which the affinity in experiment [1] corresponds to a Ki of 79 nM.

In the case of `CCCn1c(=O)c2c(nc3cc(OC)ccn32)n(CCCNC(=O)c2ccc(S(C)(=O)=O)cc2)c1=O`, the Ki in experiment [2] turned out to be 15800 nM; in experiment [3] it was 6310 nM. Further, the IC50 in experiment [4] came out at 794 nM. In turn, `CCCn1c(=O)c2c(nc3cc(OC)ccn32)n(CCOC(=O)c2ccc(S(=O)(=O)F)cc2)c1=O` had a Ki in experiment [1] of 200 nM. `CCCn1c(=O)c2c(nc3cc(OC)ccn32)n(CCCOC(=O)c2ccc(S(=O)(=O)F)cc2)c1=O` came in with a Ki in experiment [1] of 20 nM.

As for `CCCn1c(=O)c2c(nc3cc(OC)ccn32)n(CCOC(=O)c2cccc(S(=O)(=O)F)c2)c1=O`, the Ki in experiment [1] was 398 nM. Same read-out and setting: for `CCCn1c(=O)c2c(nc3cc(OC)ccn32)n(CCCCNC(=O)c2cccc(S(=O)(=O)F)c2)c1=O` the value was 158 nM. Take `CCCn1c(=O)c2c(nc3cc(OC)ccn32)n(CCCNC(=O)c2ccc(S(=O)(=O)F)cc2)c1=O`: the figures for the Ki in experiment [2] and in experiment [3] were 794 nM and 1260 nM, respectively. Molecule `CCCn1c(=O)c2c(nc3cc(OC)ccn32)n(CCCCOC(=O)c2ccc(S(=O)(=O)F)cc2)c1=O` yielded a Ki in experiment [1] of 32 nM.

For `CCCn1c(=O)c2c(nc3cc(OC)ccn32)n(CCCOC(=O)c2cccc(S(=O)(=O)F)c2)c1=O`, the affinity in experiment [1], expressed as Ki, was 100 nM.

`CCCn1c(=O)c2c(nc3cc(OC)ccn32)n(CCCCNC(=O)c2ccc(S(=O)(=O)F)cc2)c1=O` registered a Ki in experiment [1] of 32 nM. On the same count and under the same terms, the figure for `CCCn1c(=O)c2c(nc3cc(OC)ccn32)n(CCCNC(=O)c2cccc(S(=O)(=O)F)c2)c1=O` is 32 nM.

Usually Ki stands for the dissociation constant of the complex between target and ligand, obtained from inhibition or displacement. A lower Ki goes with a stronger hold on the target. As a reminder, the IC50 is the concentration needed to halve the response being measured.

The values above are taken from BindingDB's records for doi:10.1021/acs.jmedchem.8b02026 (Leiden University, 2019).
